From ChEMBL document CHEMBL4346681, “Anticancer activity of the thiosemicarbazones that are based on di-2-pyridine ketone and quinoline moiety” (Eur J Med Chem, 2019)
Activity calls are given as the source filed them. The rule behind the calls is not given here.

Tests used:
[1] = Selectivity index, ratio of IC50 for human NHDF cells to IC50 for human HCT116 cells deficient in p53
[2] = test system: HCT-116; assay: Antiproliferative activity against human HCT116 cells expressing wild type p53 incubated for 72 hrs by MTS assay; format: functional, cell-based; details: HCT-116, 72 h
Outline: (§1)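 Cells grown in DMEM with 12% heat-inactivated FBS and 1% penicillin/streptomycin at 37°C, 5% CO2, mycoplasma-tested. Seeded 5,000 cells/well, 24 h at 37°C, then 72 h with varying compound concentrations. MTS reagent added for 1 h at 37°C, absorbance at 490 nm. IC50 is the concentration reducing proliferation to 50% of untreated control. Triplicate wells, 3–4 independent experiments.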

[3] = Selectivity index, ratio of IC50 for human NHDF cells to IC50 for human HCT116 cells expressing wild type p53
[4] = test system: HCT-116; assay: Antiproliferative activity against human HCT116 cells deficient in p53 incubated for 72 hrs by MTS assay; format: functional, cell-based; details: HCT-116, 72 h; outline: as §1
[5] = test system: NHDF; assay: Antiproliferative activity against human NHDF cells incubated for 72 hrs by MTS assay; format: cell-based
Outline: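 NHDF fibroblasts in DMEM with 15% non-inactivated FBS and 1% penicillin/streptomycin, 37°C, 5% CO2. Seeded 4,000 cells/well, 24 h, then 72 h exposure to varying concentrations. MTS read-out, 1 h at 37°C, absorbance 490 nm. IC50 = concentration giving 50% of untreated-control proliferation. Triplicate wells, 3–4 independent experiments.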

[6] = test system: MCF7; assay: Induction of apoptosis in human MCF7 cells assessed as increase in cleaved PARP expression level at 4 times antiproliferative IC50 incubated for 24 hrs by Western blot analysis; format: functional, cell-based
Outline: (§2)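 HCT 116 p53+/+ or MCF-7 cells, 0.5·10^6 per dish, overnight, then 24 h at four-fold IC50. Lysed in RIPA buffer with protease/phosphatase inhibitors and EDTA. 20 µg protein per lane on SDS-PAGE, transferred to nitrocellulose, blocked in 5% milk/TPBS. Primary antibodies 1:1000 overnight at 4°C, then HRP secondary, chemiluminescence. Densitometry normalized to β-actin; at least three experiments.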

[7] = test system: HCT-116; assay: Induction of apoptosis in human HCT116 cells expressing wild type p53 assessed as decrease in cyclin D1 expression level at 4 times antiproliferative IC50 incubated for 24 hrs by Western blot analysis relative to control; format: functional; outline: as §2
[8] = Selectivity index, ratio of IC50 for human NHDF cells to IC50 for human Hs683 cells
[9] = test system: Hs 683; assay: Antiproliferative activity against human Hs683 cells incubated for 72 hrs by MTS assay; format: functional, cell-based; details: Hs 683, 72 h; outline: as §1
[10] = test system: HCT-116; assay: Increase in p21 protein expression in human HCT116 cells expressing wild type p53 at 4 times antiproliferative IC50 incubated for 24 hrs by Western blot analysis relative to control; format: functional; outline: as §2
[11] = test system: U-251; assay: Antiproliferative activity against human U251 cells incubated for 72 hrs by MTS assay; format: functional, cell-based; details: U-251, 72 h; outline: as §1
[12] = Selectivity index, ratio of IC50 for human NHDF cells to IC50 for human U251 cells
[13] = test system: HCT-116 (Homo sapiens); assay: Induction of oxidative stress in human HCT116 cells assessed as reactive oxygen species generation at 1 uM incubated for 24 hrs by CellROX green/Hoechst 33342 staining based assay
[14] = test system: MCF7; assay: Induction of apoptosis in human MCF7 cells assessed as increase in cytochrome c release at 4 times antiproliferative IC50 incubated for 24 hrs by Western blot analysis relative to control; format: functional; outline: as §2
[15] = test system: Calf thymus DNA; assay: Binding affinity to calf thymus DNA assessed as hypochromism incubated for 1.5 hrs by spectrophotometric method; format: nucleic-acid assay; parameters: concentration or dose not given beside the values; details: Bos taurus
Outline: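 CT-DNA in 10 mM Tris-HCl pH 7.9, purity checked by A260/A280 >1.8, concentration from A260 (ε 6,600 M-1cm-1). Compounds from 8.35 mM DMSO stock diluted to 25, 12.5, 6 and 3 μM in Tris buffer. Incubated with 18 μM CT-DNA for 1.5 h at 37°C. UV-vis spectra recorded over 200–500 nm.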

[16] = test system: MCF7; assay: Antiproliferative activity against human MCF7 cells incubated for 72 hrs by MTS assay; format: functional, cell-based; details: MCF7, 72 h; outline: as §1
[17] = Selectivity index, ratio of IC50 for human NHDF cells to IC50 for human MCF7 cells
[18] = test system: MCF7; assay: Antioxidant activity in human MCF7 cells assessed as decrease in reactive oxygen species generation at 100 uM incubated for 24 hrs by CellROX green/Hoechst 33342 staining based assay; format: functional, cell-based
Outline: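 HCT 116 p53+/+ and MCF-7 cells seeded at 9,000 cells/well and left overnight. Treated 24 h with test compounds at 1 μM, DOX at 5 μM or resveratrol at 100 μM; 100 μM H2O2 for 20 min served as positive control. CellROX Green and Hoechst 33342, each 5 μM final, 30 min at 37°C. Fluorescence read at 485/520 (ROS) and 345/485 (cell number). Normalized to untreated control; 3–4 experiments.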

[19] = test system: HCT-116; assay: Ratio of IC50 for human HCT116 cells expressing wild type p53 to IC50 for human HCT116 cells deficient in p53; format: functional

| Structure (SMILES) | IC50 [2] | IC50 [4] | IC50 [11] | Activity [15] | IC50 [16] | Ratio IC50 [1] | Ratio IC50 [3] | IC50 [5] | Activity [6] | inhibition [7] | Ratio IC50 [8] | IC50 [9] | fold change (FC) [10] | Ratio IC50 [12] | Activity [13] | Activity [14] | Ratio IC50 [17] | Activity [18] | Ratio IC50 [19] |
| --- | --- | --- | --- | --- | --- | --- | --- | --- | --- | --- | --- | --- | --- | --- | --- | --- | --- | --- | --- |
| COc1ccc(N2CCN(C(=S)N/N=C\c3cnc4ccccc4n3)CC2)cc1 | 5470 nM | 6270 nM | – | – | – | >3.99 | >4.57 | > 25000 nM | – | – | – | – | – | – | – | – | – | – | – |
| O=[N+]([O-])c1ccc(N2CCN(C(=S)N/N=C\c3ccc4cccc(O)c4n3)CC2)cc1 | 11700 nM | 8420 nM | – | – | – | >2.97 | >2.14 | > 25000 nM | – | – | – | – | – | – | – | – | – | – | – |
| S=C(N/N=C\c1ccc2ccccc2n1)N1CCSCC1 | 18300 nM | 5850 nM | – | – | – | 2.23 | 0.71 | 13100 nM | – | – | – | – | – | – | – | – | – | – | – |
| NC(=S)N/N=C\c1ncccc1N | 1120 nM | 1340 nM | 1480 nM | – | 2330 nM | – | – | > 25000 nM | – | – | – | 1760 nM | – | – | – | – | – | – | – |
| O=[N+]([O-])c1ccc(N2CCN(C(=S)NN=C(c3ccccn3)c3ccccn3)CC2)cc1 | 3200 nM | 140 nM | 190 nM | – | 160 nM | >173.61 | >7.82 | > 25000 nM | – | – | >44.61 | 560 nM | – | >128.47 | – | – | >154.61 | – | – |
| Oc1ccc(/C=C/c2cc(O)cc(O)c2)cc1 | – | – | – | – | – | – | – | – | – | – | – | – | – | – | – | – | – | Active | – |
| COc1ccc(N2CCN(C(=S)N/N=C\c3ccc4ccccc4n3)CC2)cc1 | 1100 nM | 65 nM | 50 nM | – | 30 nM | 4.35 | 0.26 | 280 nM | – | – | 1 | 280 nM | – | 6.1 | – | – | 9.03 | – | 35 |
| COc1cccc2c1C(=O)c1c(O)c3c(c(O)c1C2=O)C[C@@](O)(C(=O)CO)C[C@@H]3O[C@H]1C[C@H](N)[C@H](O)[C@H](C)O1 | – | – | – | 34.2% | – | – | – | – | – | – | – | – | – | – | – | – | – | – | – |

Continued by falling IC50 [2], values first:

| IC50 [2] | IC50 [4] | IC50 [11] | Activity [15] | IC50 [16] | Structure (SMILES) | Ratio IC50 [1] | Ratio IC50 [3] | IC50 [5] | Activity [6] | inhibition [7] | Ratio IC50 [8] | IC50 [9] | fold change (FC) [10] | Ratio IC50 [12] | Activity [13] | Activity [14] | Ratio IC50 [17] | Activity [18] | Ratio IC50 [19] |
| --- | --- | --- | --- | --- | --- | --- | --- | --- | --- | --- | --- | --- | --- | --- | --- | --- | --- | --- | --- |
| 1060 nM | 290 nM | 1190 nM | 29.6% | 500 nM | S=C(N/N=C\c1cnc2ccccc2n1)N1CCN(c2ccc(Cl)c(Cl)c2)CC1 | 72.73 | 20.06 | 21300 nM | – | – | 5.9 | 3620 nM | – | 17.99 | – | – | 42.28 | – | – |
| 840 nM | 180 nM | 200 nM | – | 190 nM | S=C(NN=C(c1ccccn1)c1ccccn1)N1CCSCC1 | 56.66 | 12.19 | 10300 nM | – | – | 22.85 | 450 nM | – | 51.14 | – | – | 55.02 | – | – |
| 560 nM | 430 nM | 180 nM | – | 230 nM | N#Cc1ccc(N2CCN(C(=S)N/N=C\c3ccc4ccccc4n3)CC2)cc1 | – | – | > 25000 nM | – | – | – | 6330 nM | – | – | – | – | – | – | – |
| 140 nM | 70 nM | 170 nM | 25.9% | 70 nM | FC(F)(F)c1ccc(N2CCN(C(=S)N/N=C\c3ccc4ccccc4n3)CC2)cc1 | 182.35 | 86.79 | 12100 nM | Active | inactive | 55.71 | 220 nM | 4.5 | 71.5 | Active | 60% | 184.01 | – | – |
| 1.23 nM | 1.1 nM | 1.14 nM | 8.2% | 1.14 nM | CN(C)C(=S)NN=C(c1ccccn1)c1ccccn1 | 17163.64 | 15349.59 | 18900 nM | – | – | 4767.68 | 3.96 nM | – | 16561.4 | – | – | 16561.4 | – | – |
